T cell modulator = modulators of CD8 T cell-vesicle binding, primary screen, mouse 2C CD8+ T cells, flow cytometry; 2C CD8+ T cell-vesicle binding; stronger effect = lower value; hit rate 0.068% among 330,000; response (vesicle binding), % at 7 µM; AID 2052, 2009;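 active = response, share of CD8 T cells binding vesicles, and their 90th percentile fluorescence all below set limits, cut at about 80% in these data, passing the limit was not always enough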;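 note: values below 100% mean blocked vesicle binding to the CD8+ T cells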
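Assay system – 2C mouse CD8+ T cells · Also added – QL9-loaded Drosophila micro-vesicles · Timing – Cell–vesicle co-incubation 1.5 h at 37 °C, staining 20 min on ice · Signal – flow cytometry of vesicle-bound cells · Measure – percent CD8+ FL2 mean versus row control · Controls – Peptide-free naked vesicles (low) and QL9 vesicles with 0.7% DMSO vehicle (high)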
Glyco luc inh = increase of ERlucT glycosylation luciferase signal, primary screen, N-linked glycosylation inhibitor project, D54 ERlucT cells, luminescence, set 2. D54 ERlucT glycosylation luciferase reporter, 24 h; percent of 100 nM tunicamycin response. reporter increase, % at 12.5 µM. hit rate 0.23% among 360,000. AID 588692, 2011;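 active = mean luciferase reporter signal, scaled so untreated is 0 and the glycosylation-blocking control 100, at or above a set limit in every replicate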;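 note: luciferase carries N-glycosylation sites so blocking glycosylation raises the light; 0% = median of neutral control wells and 100% = median of 100 nM tunicamycin wells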
ALR inh = inhibitors of human ALR sulfhydryl oxidase, primary screen, biochemical, H2O2 detection, HRP-luminol luminescence, single point | FAD-linked sulfhydryl oxidase ALR (Homo sapiens), P55789 | purified ALR, DTT oxidation | inhibition, % (test concentration not listed) | hit rate 3.8% among 290,000;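 active = mean replicate inhibition above about 79%, with every replicate also reaching it, limit read from the data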
Target sequence (P55789 whole entry, looked up): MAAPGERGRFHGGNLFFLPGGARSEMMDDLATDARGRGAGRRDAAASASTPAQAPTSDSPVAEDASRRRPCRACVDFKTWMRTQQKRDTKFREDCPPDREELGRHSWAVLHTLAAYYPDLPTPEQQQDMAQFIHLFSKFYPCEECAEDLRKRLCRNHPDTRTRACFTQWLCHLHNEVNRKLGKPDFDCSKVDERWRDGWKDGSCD
An asterisk follows results filed as active; i = inactive; . = not tested or not shown. Shown is part of a subset that was picked to be rich in hits.

SMILES | T cell modulator | Glyco luc inh | ALR inh
CCOc1ncc(S(=O)(=O)N2CCN(CC)CC2)cc1C(=O)O | 206 | 0 | -3
O=C(c1ccc(N2C(=O)C3CC=C(Cl)CC3C2=O)cc1)N1CCOCC1 (stereo not drawn) | 165 | 1 | .
O=C(NCc1ccc2c(c1)OCO2)c1cc2c(s1)CSC2 | 333 | 1 | 97*
Cc1ccc2[nH]c(C(=O)N3CCN(C(c4ccccc4)c4ccccc4)CC3)cc2c1 | 486 | -10 | -7
Cc1ccccc1C(=O)N1CCN(c2ccccn2)CC1 | 369 | 0 | -6
COc1ccccc1N1CCN(S(=O)(=O)c2ccc(F)cc2)CC1 | i | -3 | 39
C=CCn1c(CSCc2ccc(Cl)cc2Cl)nnc1SCC(=O)Nc1ccc(C(=O)O)cc1 | 53 | 3 | 8
CC(C)c1nc2ccccn2c1NC1CCCCC1 | 290 | 1 | .
CCOc1cc(-c2cc(-c3ccc(N)cc3)nc(N)c2C#N)ccc1O | 259 | 7 | .
COc1cc(C)c(C(=O)Oc2cc(C)c(C(=O)O)c(O)c2C)c(O)c1C | 376 | -2 | 97*
CCCCCC(=O)Nc1ccc(-c2csc(C)n2)cc1 | 188 | 1 | -2
Cc1ccc(C(=O)Nc2cccc(C(F)(F)F)c2)cc1NC(=O)c1csc(-c2ccncc2)n1 | 478 | -10 | 4
O=C(Nc1ccccc1C(=O)Nc1nnc(C(F)(F)F)s1)c1ccccc1Cl | 218 | -7 | 2
CC(C)(C)C(=O)CN1C(=O)NC(C)(Cc2ccc3c(c2)OCO3)C1=O (stereo not drawn) | 167 | 0 | 4
CCCn1cc(C(=O)N(C)C2CCCN(Cc3ccccc3F)C2)c(C)n1 (stereo not drawn) | 282 | 4 | 2
O=S(=O)(Nc1ccccc1O)c1ccc(Cl)nc1 | 138 | 1 | 99*
CC(C)(C)[C@H]1COC(=O)[C@@H](Cc2ccc(F)cc2)CC/C=C/C[C@@H](CC(=O)N[C@@H](CO)Cc2ccccc2)C(=O)N1 | 239 | 5 | -2
COc1nc(=O)n(C2C=CC(=O)O2)cc1F (stereo not drawn) | . | 33* | .
COc1ccc(CC(=O)N/N=C(\C)CC(=O)Nc2ccc(N(C)C)cc2)cc1 | 192 | 2 | 94*
Cc1ccc2nc(-c3ccc(NC(=O)CSCC(=O)O)cc3)sc2c1 | 223 | -9 | .
CC(C)(C)OC(=O)NCC(=O)N1CCC(C(=O)O)CC1 | 216 | 4 | -11
O=C(COC(=O)COc1ccc(Cl)cc1)NC1CCCC1 | 873 | -1 | -1
O=S(=O)(c1ccc(Cl)c(NC(=S)Nc2ccccc2N2CCOCC2)c1)N1CCOCC1 | 150 | 5 | 98*
Cc1c(C(=O)NCc2cccc(Cl)c2)sc(=O)n1Cc1ccc(C(=O)N(C)C)cc1 | . | 1 | .
Cc1cc(F)ccc1NC(=O)CCc1ccc(S(=O)(=O)N2CCOCC2)cc1 | 410 | 0 | 0
SMILES | T cell modulator | Glyco luc inh | ALR inh
COc1ccc(/C=N/Nc2ccc(C(=O)O)cc2)cc1OC | 92 | -14 | .
CC(C)C[C@H](N)c1nnc(S(=O)(=O)Cc2ccc(F)cc2)o1 | 125 | -4 | 98*
CCN(CCCNC(=O)CN(C)S(=O)(=O)c1cccc2nsnc12)c1ccccc1 | 148 | 1 | 95*
Cc1nc([N+](=O)[O-])c(SCC(N)=O)n1Cc1ccccc1 | 275 | -1 | 7
COc1ccc(C(=O)CSc2[nH]c(=O)cc(C(F)(F)F)c2C#N)cc1 | 84 | 1 | 98*
CC1(C)C(C=C(Cl)Cl)C1C(=O)Nc1ccc([N+](=O)[O-])cc1 (stereo not drawn) | 304 | . | .
O=C(Nc1ccccc1N1CCCC1)c1cccc(Cl)c1Cl | 503 | 1 | 98*
COc1ccc(CCNC(=O)COc2ncnc3ccccc23)cc1OC | 712 | 0 | -1
CCN(CC)S(=O)(=O)c1ccc(NC(=O)COC(=O)c2ccc(NC(=O)CC#N)cc2)cc1 | 270 | 3 | 99*
CCOc1cc(C(=O)OCC(=O)N(C)c2ccccc2)cc(OCC)c1OCC | 207 | -1 | -1
CC1CN(C(=O)c2ccccc2Nc2ccc(SC(F)F)cc2)CC(C)O1 (stereo not drawn) | 411 | -2 | 99*
N#CC(=Cc1ccc(-c2ccccc2)cc1)C(=O)c1ccccc1 | . | 2 | .
O=C1Nc2ccc(Br)cc2/C1=C/C(=O)c1ccccc1 | . | 16 | .
O=C(NC1CCCCC1)N1CCN(c2ccccc2)CC1 | 302 | -2 | .
OCCN1CCN(CCCN2c3ccccc3Sc3ccc(Cl)cc32)CC1 | 453 | 0 | 99*

Screening results: PubChem, several laboratories
